Measurements gathered from unrelated publications.
Protocols differ between the studies behind these lines.
Read-out: parasite growth

The IC50 of `Oc1ccc(/C=C/c2cc(O)cc(O)c2)cc1` is reported as 97.9 µM (Leishmania amazonensis; MTT; 72 h, promastigote).
`COc1ccc(S(=O)(=O)c2ccc(OC)c(OC)c2OC)cc1` has an IC50 of 32 µM (Leishmania braziliensis; MTT; 24 h, promastigote).
For `CC(C)(C)CC(C)(C)Nc1c(-c2ccc(-c3ccccc3)cc2)nc2ncccn12`, the IC50 was 31.1 µM (Leishmania amazonensis; MTT; 72 h, promastigote).
`C[C@@H]1[C@H](O)[C@@H](C)/C=C/C=C/C=C/C=C/C=C/C=C/C=C/[C@H](O[C@@H]2O[C@H](C)[C@@H](O)[C@H](N)[C@@H]2O)C[C@@H]2O[C@](O)(C[C@@H](O)C[C@@H](O)[C@H](O)CC[C@@H](O)C[C@@H](O)CC(=O)O[C@H]1C)C[C@H](O)[C@H]2C(=O)O` gave an IC50 of 22 µM (Leishmania braziliensis; MTT; 24 h, promastigote).
`CCCCCCCCCCCCCCCCOP(=O)([O-])OCC[N+](C)(C)C` gave an IC50 of 15.1 µM (Leishmania amazonensis; MTT; 72 h, promastigote).
With `C=C1CC[C@@H]2C(C)(C)CCC[C@@]2(C)[C@@H]1CC/C(C)=C/C(=O)OC` the IC50 was 6 µg/mL (Leishmania amazonensis; 72 h, promastigote).
`COc1ccc(Sc2ccccc2)c(OC)c1OC` gave an IC50 of 14.3 µM (Leishmania braziliensis; MTT; 24 h, promastigote).
The IC50 of `CC(C)(C)CC(C)(C)Nc1c(-c2cccs2)nc2ncccn12` is reported as greater than 100 µM (Leishmania amazonensis; MTT; 72 h, promastigote).
With `C[C@@H]1[C@H](O)[C@@H](C)/C=C/C=C/C=C/C=C/C=C/C=C/C=C/[C@H](O[C@@H]2O[C@H](C)[C@@H](O)[C@H](N)[C@@H]2O)C[C@@H]2O[C@](O)(C[C@@H](O)C[C@@H](O)[C@H](O)CC[C@@H](O)C[C@@H](O)CC(=O)O[C@H]1C)C[C@H](O)[C@H]2C(=O)O` the IC50 was 0.06 µg/mL (Leishmania amazonensis; 72 h, promastigote).
`N=C(N)c1ccc(OCCCCCOc2ccc(C(=N)N)cc2)cc1` has an IC50 of 3.4 µM (Leishmania amazonensis; imaging; 48 h, intracellular, amastigote).
The IC50 of `COc1ccc(Sc2ccc(OC)c(OC)c2OC)cc1` is reported as 28 µM (Leishmania braziliensis; MTT; 24 h, promastigote).
`C=C1CC[C@@H]2[C@](C)(CCC[C@@]2(C)C(=O)O)[C@H]1CCc1ccoc1` has an IC50 of 35 µg/mL (Leishmania amazonensis; 72 h, promastigote).
